In ChEMBL document CHEMBL3120049, “Conformational restriction of aryl thiosemicarbazones produces potent and selective anti-Trypanosoma cruzi compounds which induce apoptotic parasite death” (Eur J Med Chem, 2014):
Calls of active or inactive are those of the source. No cut-off for these calls is given here.

Legend:
[1] = system: Trypanosoma cruzi; test: Antitrypanosomal activity against Trypanosoma cruzi Y […] trypomastigotes isolated from infected LLC-MK2 cells assessed as parasite viability after 24 hrs by neubauer chamber analysis; type: functional; settings: LLC-MK2, 24 h
Outline: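 Y strain (TcII) […] trypomastigotes taken from supernatant of infected LLC-MK2 cells, seeded at 4 × 10⁵ cells/well in RPMI-1640. DMSO stocks serially diluted in RPMI. 24 h at 37 °C, 5% CO₂; viable parasites counted in a Neubauer chamber, % inhibition versus untreated cultures; CC50 by nonlinear regression, triplicates, experiment repeated, SD <10% of mean required.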

[2] = system: Trypanosoma cruzi; test: Antitrypanosomal activity against Trypanosoma cruzi Dm28c epimastigotes assessed as inhibition of parasite proliferation after 5 days by hemocytometer analysis; type: functional, organism-based; settings: 120 h
Outline: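 Dm28c epimastigotes kept in LIT medium with 10% FBS at 26 °C, seeded at 10⁶ cells/well. DMSO stocks serially diluted in LIT (1.23–100 […] as printed; final DMSO 1%), triplicate wells. 5 days at 26 °C, then viable parasites counted in a Neubauer chamber against untreated culture; IC50 from concentrations in triplicate, experiment repeated, only values with SD <10% of mean kept.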

[3] = Cytotoxicity against BALB/c mouse splenocytes assessed as cell viability after 24 hrs by [3H]thymidine incorporation assay; type: cell-based, Splenocyte; settings: for MNTC at 24 h: read-out: MNCC
Outline: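 Splenocytes from BALB/c mice seeded at 5 × 10⁶ cells/well. DMSO stocks serially diluted in RPMI-1640 (final DMSO 1%), triplicate wells. 24 h at 37 °C, 5% CO₂ with […] ³H-thymidine; cells harvested, % ³H-thymidine incorporation by scintillation counting. CC50 from five concentrations; highest non-cytotoxic concentration also noted.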

[4] = system: Trypanosoma cruzi; test: Antitrypanosomal activity against Trypanosoma cruzi trypomastigotes assessed as induction of apoptotic parasitic death at CC25 to CC100 after 24 hrs by Annexin V-FITC/propidium iodide staining based flow cytometry; type: functional, organism-based
[5] = target: Cruzipain (Trypanosoma cruzi) (UniProt P25779); test: Inhibition of Trypanosomal cruzi recombinant cruzain assessed as substrate cleavage using Z-Phe-Arg-AMC as substrate at 50 uM preincubated for 10 mins measured for 5 mins by flow cytometry; settings: in the assay text read “by fluorescence assay” for “by flow cytometry”
Outline: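 Recombinant cruzain, final concentration 0.5 nM, in 0.1 M sodium acetate pH 5.5 with 1 mM β-mercaptoethanol and 0.01% Triton X-100. Substrate Z-FR-AMC at 2.5 (Km 1.0). Screened with no pre-incubation and after 10-min enzyme pre-incubation. Fluorescence read at ex 340/em 440 nm for 5 min, activity relative to DMSO control. Two independent experiments in triplicate.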

[6] = system: Trypanosoma cruzi; test: Antitrypanosomal activity against Trypanosoma cruzi trypomastigotes assessed as necrotic cells at 1.1 uM after 24 hrs by Annexin V-FITC/propidium iodide staining based flow cytometry (reference value: 0.37%); type: functional
[7] = system: Trypanosoma cruzi; test: Antitrypanosomal activity against Trypanosoma cruzi trypomastigotes assessed as late apoptotic cells at 0.25 uM after 24 hrs by Annexin V-FITC/propidium iodide staining based flow cytometry (reference value: 0.8%); type: functional
[8] = Selectivity index, ratio of CC50 for BALB/c mouse splenocytes to CC50 for Trypanosoma cruzi Y trypomastigotes
Outline: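 Ratio of CC50 in BALB/c splenocytes (24 h ³H-thymidine incorporation) to CC50 in Y strain trypomastigotes (24 h Neubauer count of viable parasites).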

[9] = system: Trypanosoma cruzi; test: Antitrypanosomal activity against Trypanosoma cruzi trypomastigotes assessed as induction of apoptotic parasitic death after 24 hrs by Annexin V-FITC/propidium iodide staining based flow cytometry; type: functional, organism-based
[10] = system: Trypanosoma cruzi; test: Antitrypanosomal activity against Trypanosoma cruzi trypomastigotes assessed as early apoptotic cells at 1.1 uM after 24 hrs by Annexin V-FITC/propidium iodide staining based flow cytometry (reference value: 1.71%); type: functional
[11] = system: Trypanosoma cruzi; test: Antitrypanosomal activity against Trypanosoma cruzi trypomastigotes assessed as late apoptotic cells at 1.1 uM after 24 hrs by Annexin V-FITC/propidium iodide staining based flow cytometry (reference value: 0.8%); type: functional
[12] = system: Trypanosoma cruzi; test: Antitrypanosomal activity against Trypanosoma cruzi trypomastigotes assessed as early apoptotic cells at 0.25 uM after 24 hrs by Annexin V-FITC/propidium iodide staining based flow cytometry (reference value: 1.71%); type: functional
[13] = system: Trypanosoma cruzi; test: Antitrypanosomal activity against Trypanosoma cruzi trypomastigotes assessed as necrotic cells at 0.25 uM after 24 hrs by Annexin V-FITC/propidium iodide staining based flow cytometry (reference value: 0.37%); type: functional

Sequence of Cruzipain (Trypanosoma cruzi) (P25779 123-467 limits assumed): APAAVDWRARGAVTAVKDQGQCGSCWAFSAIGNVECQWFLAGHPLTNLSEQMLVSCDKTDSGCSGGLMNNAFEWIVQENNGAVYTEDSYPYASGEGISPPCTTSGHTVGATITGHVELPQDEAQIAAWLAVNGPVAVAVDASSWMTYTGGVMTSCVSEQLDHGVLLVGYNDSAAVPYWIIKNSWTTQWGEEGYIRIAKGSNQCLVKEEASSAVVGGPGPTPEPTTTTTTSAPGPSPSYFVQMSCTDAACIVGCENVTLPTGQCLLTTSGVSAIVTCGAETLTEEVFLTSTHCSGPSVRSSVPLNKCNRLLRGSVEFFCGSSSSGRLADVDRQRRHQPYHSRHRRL

SMILES	IC50 [2] [µM]	CC50 [1] [µM]	MNTC at 24 h [3] [µM]	other results
C/C(=N\NC(N)=S)C(C)Oc1cccc(Cl)c1 (stereo not given)	45.8	5.5	36.8	Activity [4]: Active
CCc1ccc(OC(C)/C(C)=N/NC(N)=S)cc1 (stereo not given)	11.6	4.6	18.8	
C/C(=N\NC(N)=S)C(C)Oc1ccc(Br)cc1 (stereo not given)	20.1	3.9	31.6	
C/C(=N\NC(N)=S)C(C)Oc1ccc(F)c(Cl)c1 (stereo not given)		3.5	34.5	
C/C(=N\NC(N)=S)C(C)Oc1ccc2ccccc2c1 (stereo not given)	17.9	5.6	34.8	
C/C(=N\NC(N)=S)C(C)Oc1ccc(F)cc1 (stereo not given)	86.4	23.2	> 392	
C/C(=N\NC(N)=S)C(C)Oc1ccccc1 (stereo not given)	26.1	27.3	211	
O=C(Cn1ccnc1[N+](=O)[O-])NCc1ccccc1 [BENZNIDAZOLE]	48.8	6.2		
C/C(=N\NC(N)=S)C(C)Oc1ccc([N+](=O)[O-])cc1 (stereo not given)	177	5.9	88.5	inhibition [5]: inactive
C/C(=N\NC(N)=S)C(C)Oc1ccc(Cl)cc1 (stereo not given)	13.5	22.8	92	
CC(=O)Nc1ccc(OC(C)/C(C)=N/NC(N)=S)cc1 (stereo not given)	71.5	1.4	> 340	Selectivity Index [8]: 250; CC50 at 24 h [3]: 350 µM; Activity [4]: Active
C/C(=N\NC(N)=S)C(C)Oc1ccccc1Cl (stereo not given)	10.3	1.5	36.8	
C/C(=N\NC(N)=S)C(C)Oc1ccc(Oc2ccccc2)cc1 (stereo not given)		1.3	30.3	
COc1ccc(OC(C)/C(C)=N/NC(N)=S)cc1 (stereo not given)	27.6	26.8	93.5	

Second part, led by results:

IC50 [2] [µM]	SMILES	CC50 [1] [µM]	MNTC at 24 h [3] [µM]	other results
4.4	C/C(=N\NC(N)=S)C(C)Oc1ccc(Cl)c(Cl)c1 (stereo not given)	4.4	16.3	
5.7	CC1CS(=O)(=O)CCN1/N=C/c1ccc([N+](=O)[O-])o1 (stereo not given) [NIFURTIMOX]	2.7		
5.9	C/C(=N\NC(N)=S)C(C)Oc1ccc(C(C)C)cc1 (stereo not given)	1.5	17.9	
4.9	C/C(=N\NC(N)=S)C(C)Oc1ccc(I)cc1 (stereo not given)	1.1	13.7	
5.8	C/C(=N\NC(N)=S)C(C)Oc1cccc(Br)c1 (stereo not given)	4.5	31.6	
4.9	C/C(=N\NC(N)=S)C(C)Oc1cccc2ccccc12 (stereo not given)	1.5	34.8	inhibition [5]: inactive
4.6	C/C(=N\NC(N)=S)C(C)Oc1ccc(C(C)(C)C)cc1 (stereo not given)	1.4	17	
6.8	COc1cccc(OC(C)/C(C)=N/NC(N)=S)c1 (stereo not given)	6.2	37.4	
2.2	C/C(=N\NC(N)=S)C(C)Oc1ccccc1-c1ccccc1 (stereo not given)	1.1	31.9	Activity [6]: 4.62%; Activity [7]: 2.21%; Selectivity Index [8]: 45; Activity [9]: Dose-dependent effect; Activity [10]: 7.8%; Activity [11]: 6.2%; Activity [12]: 1.22%; CC50 at 24 h [3]: 50 µM; Activity [13]: 0.51%
2.2	C/C(=N\NC(N)=S)C(C)Oc1cccc(Cl)c1Cl (stereo not given)	11.9	32.6	
4.5	C/C(=N\NC(N)=S)C(C)Oc1ccc(-c2ccccc2)cc1 (stereo not given)	1.3	15.9	inhibition [5]: inactive
2.2	C/C(=N\NC(N)=S)C(C)Oc1cccc(-c2ccccc2)c1 (stereo not given)	1.3	31.9	
